The text below walks through data of ChEMBL document CHEMBL3351902, “Design and synthesis of novel spin-labeled camptothecin derivatives as potent cytotoxic agents” (Bioorg Med Chem, 2014).

Holding throughout (type): functional, cell-based
Assay [1] concerns A549. Briefly: Cytotoxicity against human A549 cells after 72 hrs by SRB assay. (In general: The SRB assay estimates cell density from bound dye.)
The test system of assay [2] is MDA-MB-231. Briefly: Cytotoxicity against human MDA-MB-231 cells after 72 hrs by SRB assay. The gist of the method: (§1)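 Cells grown in RPMI-1640 with 2 mM L-glutamine, 25 mM HEPES, 10% heat-inactivated FBS, penicillin/streptomycin and amphotericin B, 5% CO2. Seeded at 4.0–7.5 × 10^3 cells/well into medium containing graded sample concentrations, 72 h at 37 °C. Fixed with 10% TCA for 30 min, stained 0.04% SRB for 30 min, dye solubilized in 10 mM Tris base, absorbance at 515 nm. Triplicate runs with duplicate samples, mean IC50 ± SD.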

The test system of assay [3] is KB. Briefly: Cytotoxicity against human KB cells after 72 hrs by SRB assay.
Assay [4] is described as follows: Cytotoxicity against human KBVIN cells after 72 hrs by SRB assay. The gist of the method:
as §1

Molecules are shown by their SMILES.

Regarding `CC[C@@]1(OC(=O)CN/C(CCOC2CC(C)(C)N([O])C(C)(C)C2)=N/S(=O)(=O)c2ccc3ccccc3c2)C(=O)OCc2c1cc1n(c2=O)Cc2cc3ccccc3nc2-1`, the IC50 in assay [1] came to 480 nM; in assay [2], 610 nM; in assay [3], 580 nM; in assay [4] (kbvin), 330 nM.
For `CC[C@@]1(OC(=O)CN/C(CCOC2CC(C)(C)N([O])C(C)(C)C2)=N/S(=O)(=O)c2ccc(C)cc2)C(=O)OCc2c1cc1n(c2=O)Cc2cc3ccccc3nc2-1`, in that order: 76 nM, 450 nM, 210 nM and 110 nM.
For `CC[C@@]1(OC(=O)[C@@H](C)N/C(CCOC2CC(C)(C)N([O])C(C)(C)C2)=N/S(=O)(=O)c2ccc(C)cc2)C(=O)OCc2c1cc1n(c2=O)Cc2cc3ccccc3nc2-1`, the IC50 in assay [1] came out at 450 nM; in assay [2], 530 nM; in assay [3], 560 nM; in assay [4] (kbvin), 250 nM.
For `CC[C@@]1(OC(=O)[C@H](N/C(CCOC2CC(C)(C)N([O])C(C)(C)C2)=N/S(=O)(=O)c2ccc(C)cc2)C(C)C)C(=O)OCc2c1cc1n(c2=O)Cc2cc3ccccc3nc2-1`, in that order: greater than 1000 nM, greater than 1000 nM, greater than 1000 nM and greater than 1000 nM.
For `CC[C@@]1(OC(=O)CN/C(CCOC2CC(C)(C)N([O])C(C)(C)C2)=N/S(C)(=O)=O)C(=O)OCc2c1cc1n(c2=O)Cc2cc3ccccc3nc2-1` the same measures were 59 nM, 110 nM, 71 nM and 90 nM.
`CC[C@@]1(OC(=O)CN/C(CCOC2CC(C)(C)N([O])C(C)(C)C2)=N/S(=O)(=O)CC)C(=O)OCc2c1cc1n(c2=O)Cc2cc3ccccc3nc2-1`: the concentration for half-maximal inhibition (IC50) in assay [1] amounted to 55 nM; in assay [2] it was 80 nM; in assay [3], 59 nM; in assay [4] (kbvin) it was 57 nM.
For `CCCCS(=O)(=O)/N=C(\CCOC1CC(C)(C)N([O])C(C)(C)C1)NCC(=O)O[C@]1(CC)C(=O)OCc2c1cc1n(c2=O)Cc2cc3ccccc3nc2-1` the same measures were 62 nM, 230 nM, 75 nM and 95 nM.
For `CC[C@@]1(OC(=O)CN/C(CCOC2CC(C)(C)N([O])C(C)(C)C2)=N/S(=O)(=O)c2ccc(OC)cc2)C(=O)OCc2c1cc1n(c2=O)Cc2cc3ccccc3nc2-1` the same measures were 81 nM, 270 nM, 110 nM and 96 nM.
For `CC[C@@]1(OC(=O)CN/C(CCOC2CC(C)(C)N([O])C(C)(C)C2)=N/S(=O)(=O)c2ccc(Cl)cc2)C(=O)OCc2c1cc1n(c2=O)Cc2cc3ccccc3nc2-1`, in that order: 63 nM, 190 nM, 73 nM and 84 nM.
Take `CC[C@@]1(OC(=O)CN/C(CCOC2CC(C)(C)N([O])C(C)(C)C2)=N/S(=O)(=O)c2ccc(F)cc2)C(=O)OCc2c1cc1n(c2=O)Cc2cc3ccccc3nc2-1`: the IC50 in assay [1] amounted to 86 nM; in assay [2] it was 270 nM; in assay [3] it was 120 nM; in assay [4] (kbvin), 100 nM.
For `CC[C@@]1(OC(=O)CN/C(CCOC2CC(C)(C)N([O])C(C)(C)C2)=N/S(=O)(=O)c2ccc([N+](=O)[O-])cc2)C(=O)OCc2c1cc1n(c2=O)Cc2cc3ccccc3nc2-1` the same measures were 58 nM, 100 nM, 59 nM and 72 nM.
For `CC[C@@]1(OC(=O)[C@@H](CC(C)C)N/C(CCOC2CC(C)(C)N([O])C(C)(C)C2)=N/S(=O)(=O)c2ccc(C)cc2)C(=O)OCc2c1cc1n(c2=O)Cc2cc3ccccc3nc2-1` the same measures were 610 nM, 840 nM, 700 nM and 740 nM.
For `CCC(C)[C@@H](N/C(CCOC1CC(C)(C)N([O])C(C)(C)C1)=N/S(=O)(=O)c1ccc(C)cc1)C(=O)O[C@]1(CC)C(=O)OCc2c1cc1n(c2=O)Cc2cc3ccccc3nc2-1` (stereo partly specified), in that order: greater than 1000 nM, greater than 1000 nM, greater than 1000 nM and greater than 1000 nM.
With `CC[C@@]1(OC(=O)[C@@H](Cc2ccccc2)N/C(CCOC2CC(C)(C)N([O])C(C)(C)C2)=N/S(=O)(=O)c2ccc(C)cc2)C(=O)OCc2c1cc1n(c2=O)Cc2cc3ccccc3nc2-1`, the half-maximal inhibitory concentration (IC50) in assay [1] is 170 nM; in assay [2] it was 500 nM; in assay [3], 310 nM; in assay [4] (kbvin), 100 nM.
For `CC[C@@]1(OC(=O)CN/C(CCOC2CC(C)(C)N([O])C(C)(C)C2)=N/S(=O)(=O)c2cccs2)C(=O)OCc2c1cc1n(c2=O)Cc2cc3ccccc3nc2-1`, in that order: 63 nM, 110 nM, 63 nM and 83 nM.
Regarding `CC[C@@]1(OC(=O)CN/C(CCOCC2CC(C)(C)N([O])C(C)(C)C2)=N/S(=O)(=O)c2ccc(C)cc2)C(=O)OCc2c1cc1n(c2=O)Cc2cc3ccccc3nc2-1`, the IC50 in assay [1] worked out at 62 nM; in assay [2] it was 91 nM; in assay [3], 80 nM; in assay [4] (kbvin), 84 nM.
For `CC[C@@]1(OC(=O)CN/C(CCOCC2=CC(C)(C)N([O])C2(C)C)=N/S(C)(=O)=O)C(=O)OCc2c1cc1n(c2=O)Cc2cc3ccccc3nc2-1` the same measures were 62.9 nM, 103 nM, 82.3 nM and 83.4 nM.
For `CC[C@@]1(OC(=O)CN/C(CCOCC2=CC(C)(C)N([O])C2(C)C)=N/S(=O)(=O)c2ccc(C)cc2)C(=O)OCc2c1cc1n(c2=O)Cc2cc3ccccc3nc2-1`, in that order: 74 nM, 120 nM, 91 nM and 94 nM.
For `CC[C@@]1(OC(=O)CN/C(CCOCC2=CC(C)(C)N([O])C2(C)C)=N/S(=O)(=O)c2ccc(OC)cc2)C(=O)OCc2c1cc1n(c2=O)Cc2cc3ccccc3nc2-1`, in that order: 90 nM, 180 nM, 130 nM and 150 nM.
As to `CC[C@@]1(OC(=O)CN/C(CCOCC2=CC(C)(C)N([O])C2(C)C)=N/S(=O)(=O)c2ccc(F)cc2)C(=O)OCc2c1cc1n(c2=O)Cc2cc3ccccc3nc2-1`, the half-maximal inhibitory concentration (IC50) in assay [1] is 77 nM; in assay [2] it was 140 nM; in assay [3] it was 120 nM; in assay [4] (kbvin), 95 nM.
In assay [4] (Homo sapiens, KBVIN, 72 h), `CC[C@@]1(O)C(=O)OCc2c1cc1n(c2=O)Cc2cc3c(CN(C)C)c(O)ccc3nc2-1` [TOPOTECAN] showed a half-maximal inhibitory concentration (IC50) of 400 nM.

The IC50 is the point on the concentration scale where inhibition reaches its midpoint. Low readings indicate greater potency in that assay, high ones weaker potency in that assay.
